Experimental data: ChEMBL document CHEMBL1138346, “BINOL-amino acid conjugates as triggerable carriers of DNA-targeted potent photocytotoxic agents” (J Med Chem, 2007)
Calls of active or inactive are those of the source. The calls are words filed in the database; no cut-off is given here.

Experiments:
[1] = tested on: LoVo; test: Photocytotoxicity against UV irradiated human LoVo cells after 24 hrs by MTT assay; type: functional, cell-based
Outline: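 LoVo cells in DMEM/F-12 1:1 with 10% FBS, plated at 1.75 × 10^4 cells/well overnight. Exposed 24 h to 12 nM–200 µM compound (DMSO, 1% final), washed, fresh medium, irradiated 30 min at 360 nm, then 24 h at 37 °C. MTT absorbance at 540 nm, survival relative to solvent controls; EC50 from mean of three experiments in triplicate.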

[2] = Partition coefficient, log P of the compound; type: physicochemical; conditions: octanol/water
Outline: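 Calculated log P of neutral form by Crippen fragmentation method.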

[3] = tested on: LoVo; test: Selectivity index, ratio of CC50 for LoVo cells to EC50 for UV irradiated LoVo cells; type: functional, Homo sapiens
Outline: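 Ratio CC50/EC50 in LoVo cells; both from MTT after 24 h compound exposure (12 nM–200 µM, 1% DMSO), then 24 h more either in the dark or after 30 min irradiation at 360 nm. Mean of three triplicate experiments.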

[4] = tested on: LoVo; test: Cytotoxicity against human LoVo cells after 24 hrs by MTT assay; type: functional
Outline: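 Dark cytotoxicity (CC50), LoVo human colorectal adenocarcinoma in DMEM/F-12 1:1 with 10% FBS, 37 °C, 5% CO2. 1.75 × 10^4 cells/well plated overnight; compound 12 nM–200 µM in DMSO (1% final) for 24 h, then washed and fresh medium, kept in dark 24 h more at 37 °C. MTT read at 540 nm; mean of three experiments in triplicate.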

[5] = tested on: Escherichia coli; test: Induction of pBR322 cross-linking in absence of irradiation by alkaline agarose gel assay
[6] = Induction of pBR322 cross-linking after irradiation by alkaline agarose gel assay; conditions: Escherichia coli
Outline: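 pBR322 (0.5 µg/sample) with compound 0.62–80 µM (DMSO stock diluted in water), 50 mM phosphate pH 7.5, irradiated on ice 20 min at 360 nm, 120 W. Run on 1% alkaline agarose (50 mM NaOH, 1 mM EDTA), 12 V, 15–16 h, ethidium bromide stain. Value is lowest concentration giving interstrand cross-link band.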

[7] = tested on: Escherichia coli; test: Induction of pBR322 cross-linking after irradiation at 20 mM at pH 5.5 by alkaline agarose gel assay
[8] = Homo sapiens, LoVo, light or radiation study, 24 h

Structure (SMILES)	EC50 [1, 8] [nM]	logP [2]	Ratio CC50/EC50 [3]	CC50 [4] [µM]	Activity [5]	Minimum concentration for DNA interstrand cross-linking [6] [µM]	Activity [7]	EC50 ([1]; lovo) [nM]
Cc1cc2cc3c(C)cc(=O)oc3c(C)c2o1 [TRIOXSALEN]	940	2.44	>210	> 200	inactive	< 0.5		
COC(=O)[C@@H]1CCCN1Cc1cc2ccccc2c(-c2c(O)c(CN3CCC[C@H]3C(=O)OC)cc3ccccc23)c1O (stereo in doubt; (S,S,S)-5) [listing 1 of 2 here]					inactive	20		
O=C(O)[C@@H]1CCCN1Cc1cc2ccccc2c(-c2c(O)c(CN3CCC[C@H]3C(=O)O)cc3ccccc23)c1O (stereo in doubt; (R,S,S)-6) [listing 1 of 2 here]					inactive	2.5	Active	
COC(=O)[C@@H]1CCCN1Cc1cc2ccccc2c(-c2c(O)c(CN3CCC[C@H]3C(=O)OC)cc3ccccc23)c1O (stereo in doubt; (R,S,S)-5) [listing 1 of 2 here]					inactive	20		
COC(=O)[C@@H]1CCCN1Cc1cc2ccccc2c(-c2c(O)c(CN3CCC[C@H]3C(=O)OC)cc3ccccc23)c1O (stereo in doubt; (S,S,S)-5) [listing 2 of 2 here]		4.81	>900					220
COC(=O)[C@@H]1CCCN1Cc1cc2ccccc2c(-c2c(O)c(CN3CCC[C@H]3C(=O)OC)cc3ccccc23)c1O (stereo in doubt; (R,S,S)-5) [listing 2 of 2 here]	230		>860	> 200				
O=C(O)[C@@H]1CCCN1Cc1cc2ccccc2c(-c2c(O)c(CN3CCC[C@H]3C(=O)O)cc3ccccc23)c1O (stereo in doubt; (R,S,S)-6) [listing 2 of 2 here]	> 200000			> 200				
NCCCC[C@H](NCc1cc2ccccc2c(-c2c(O)c(CN[C@@H](CCCCN)C(=O)O)cc3ccccc23)c1O)C(=O)O	> 200000	3.34		> 200	inactive	20	Active	
COC(=O)[C@H](C)NCc1cc2ccccc2c(-c2c(O)c(CN[C@@H](C)C(=O)OC)cc3ccccc23)c1O	4000	4.38	0.4	1.5	inactive	> 40		
C[N+](C)(C)Cc1cc2ccccc2c(-c2c(O)c(C[N+](C)(C)C)cc3ccccc23)c1O	> 200000			> 200	inactive	1.25		
COC(=O)[C@@H](NCc1cc2ccccc2c(-c2c(O)c(CN[C@H](C(=O)OC)C(C)C)cc3ccccc23)c1O)C(C)C	130	6.15	108	14	inactive	5		
O=C(O)[C@@H]1CCCN1Cc1cc2ccccc2c(-c2c(O)c(CN3CCC[C@H]3C(=O)O)cc3ccccc23)c1O (stereo in doubt; (S,S,S)-6) [listing 1 of 2 here]					inactive	2.5	Active	
O=C(O)[C@@H]1CCCN1Cc1cc2ccccc2c(-c2c(O)c(CN3CCC[C@H]3C(=O)O)cc3ccccc23)c1O (stereo in doubt; (S,S,S)-6) [listing 2 of 2 here]		4.28						
